The record followed here is ChEMBL document CHEMBL5331111, “Synthetic Biology Facilitates Semisynthetic Development of Type V Glycopeptide Antibiotics Targeting Vancomycin-Resistant Enterococcus” (J Med Chem, 2023).

The structures appear in SMILES notation. In brackets after ≈: the same amount, converted by molar mass. Activity calls are given as the source filed them. No cut-off for these calls is given here.

In data set [1] the test system is Mycolicibacterium smegmatis. As to the kind of experiment: Antimycobacterial activity against Mycobacterium smegmatis MC2 155 assessed as inhibition of bacterial growth measured after 2 days by resazurin dye based analysis. It counts as functional. The settings on record: MC2 155, 48 h, time 2 day. In a few lines: (§1)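 Strains grown in 7H9 broth with 0.2% glycerol, 10% OADC and 0.05% Tween-80. Inoculum was about 5 × 10^5 CFU/mL, checked by plating on 7H10/OADC agar to be 3–8 × 10^5. Read at 2 days for M. smegmatis and 7 days for M. tuberculosis H37Ra, M. bovis and M. avium. Resazurin 30 μg/mL was then added for one further day. Values are averages of at least two experiments.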

Data set [2] concerns Mycolicibacterium fortuitum. In words: Antimycobacterial activity against Mycobacterium fortuitum ATCC 6891 assessed as inhibition of bacterial growth measured after 2 days by resazurin dye based analysis. It counts as functional. The settings on record: ATCC 6891, 48 h, time 2 day. In a few lines: (§2)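 Cultured in 7H9 with 0.2% glycerol, 10% OADC and 0.05% Tween-80. Inoculum diluted to ~5 × 10^5 CFU/mL and confirmed at 3–8 × 10^5 by plating on 7H10 agar. Growth read at 2 days, then 30 μg/mL resazurin added for one more day. Values averaged from at least two experiments.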
(Resazurin is reduced to fluorescent resorufin, in cell work by metabolically active cells.)

Data set [3] concerns Mycobacteroides abscessus. In words: Antimycobacterial activity against Mycobacterium abscessus ATCC 19977 assessed as inhibition of bacterial growth measured after 2 days by resazurin dye based analysis. The settings on record: ATCC 19977, 48 h, time 2 day. Type of data set: functional. In a few lines: as §2
Data set [4] deals with Mycobacterium tuberculosis. As to the kind of experiment: Antimycobacterial activity against Mycobacterium tuberculosis H37Ra assessed as inhibition of bacterial growth measured after 7 days by resazurin dye based analysis. Type of data set: functional. The following applies: 168 h, time 7 day. Summed up:
as §1

A short description of data set [5]: Antimycobacterial activity against Mycobacterium avium subsp. avium ATCC 25291 assessed as inhibition of bacterial growth measured after 7 days by resazurin dye based analysis. Type of data set: functional. The settings on record: ATCC 25291, 168 h, time 7 day. Summed up: as §1
The subject of data set [6] is Staphylococcus aureus. In words: Antibacterial activity against Staphylococcus aureus ATCC 33591 assessed as reduction in bacterial growth by Mueller-Hinton broth based assay. It counts as functional. In a few lines: (§3)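 Broth MIC by standard procedure in Mueller-Hinton broth, for both B. subtilis 168 and S. aureus ATCC 33591.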
The test system of data set [7] is Enterococcus faecium. As to the kind of experiment: Antibacterial activity against vancomycin-resistant Enterococcus faecium ATCC 700221 assessed as inhibition of bacterial growth by Mueller-Hinton broth based assay. Type of data set: functional.
The subject of data set [8] is Enterococcus faecalis. In words: Antibacterial activity against vancomycin-resistant Enterococcus faecalis ATCC 51299 assessed as inhibition of bacterial growth by Mueller-Hinton broth based assay. Type of data set: functional.
The subject of data set [9] is Bacillus subtilis. In words: Antibacterial activity against Bacillus subtilis 168 assessed as reduction in bacterial growth by Mueller-Hinton broth based assay. It counts as functional. Summed up: as §3
Data set [10] is described as follows: Cytotoxicity against HEK293 cells assessed as inhibition of cell growth incubated for 48 hrs by Cell-Titer Glo reagent based analysis. It counts as toxicity. The settings on record: human. Summed up: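 HEK293 cells seeded at 7500 cells/well in DMEM with 10% FBS, 2 mM glutamine and pen/strep, and left 18 h at 37 °C under 5% CO2. Compound then added at 1% final DMSO and incubated 48 h. Viability read by CellTiter-Glo luminescence and normalized to DMSO-only wells. Curves fitted by 4PL constrained to 0–1.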

The nature of data set [11]: Hemolytic activity in human RBC incubated for 1 hr by absorbance based analysis. It counts as toxicity, cell-based, Erythrocyte. The following applies: red blood cells (erythrocytes). Summed up: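 Human K2-EDTA blood RBCs washed twice in 150 mM NaCl, resuspended in PBS pH 7.4, then diluted 1:50. Incubated with compound at 1% final DMSO for 1 h at 37 °C and pelleted at 500g for 5 min. Supernatant absorbance read at 540 nm. Controls were DMSO-only and a Triton X-100 dilution series (20% to 0.02%).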

Data set [12] relates to Enterococcus faecium. As to the kind of experiment: Antibacterial activity against Vancomycin-resistant Enterococcus faecium ATCC 700221 infected in cyclophosphamide induced neutropenic thigh infection CD-1 mouse model assessed as reduction in weight loss at 50 mg/kg, ip qid measured after 24 hrs post-infection. Type of data set: functional, organism-based. In a few lines:
(§4)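 Female CD-1 mice, 6–10 weeks old, made neutropenic with i.p. cyclophosphamide (150 mg/kg day 4, 100 mg/kg day 1). About 1 × 10^6 CFU of E. faecium ATCC 700221, grown in BHI with vancomycin, were injected into each thigh. Dosing was i.p. at 1, 3, 5 and 20 h post-infection, in PEG400/DMSO/H₂O (45/5/50) vehicle, with vehicle controls. Mice were euthanized at 24 h.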

Data set [13] relates to Enterococcus faecium. As to the kind of experiment: Antibacterial activity against Vancomycin-resistant Enterococcus faecium ATCC 700221 infected in cyclophosphamide induced neutropenic thigh infection CD-1 mouse model assessed as increase in survival rate at 50 mg/kg, ip qid measured after 24 hrs post-infection. Type of data set: functional, organism-based. Summed up:
as §4

Usually MIC stands for the least concentration at which growth counts as inhibited. In the case of `NNC(=O)c1ccncc1` [ISONIAZID], the MIC was 4 µg/mL (≈ 29.2 µM) in data set [1]; 4 µg/mL (≈ 29.2 µM) in data set [2]; greater than 128 µg/mL in data set [3]; 0.063 µg/mL (≈ 0.459 µM) in data set [4]; greater than 128 µg/mL in [5].

As a reminder, the IC50 is the midpoint of a concentration-inhibition curve. Consider `CN1C(=O)[C@@H]2NC(=O)[C@@H]3NC(=O)[C@@H](c4ccc(O)cc4)NC(=O)[C@H](NC(=O)Cc4ccc(O)cc4)Cc4c[nH]c5cc(ccc45)-c4cc3cc(c4O)Oc3ccc(cc3)C[C@H]1C(=O)N[C@@H](C(=O)NCCC[N+](C)(C)C)c1ccc(O)c(c1)Oc1ccc2cc1`, for which the MIC in data set [6] was greater than 128 µg/mL; in data set [1], 0.5 µg/mL; in data set [7], 4 µg/mL; in [8], 16 µg/mL; in data set [9], 4 µg/mL. In addition, in data set [10], the half-inhibitory concentration (IC50) at 48 h is greater than 256 µg/mL. In [11], this molecule came in with an IC50 at 1 h greater than 256 µg/mL.

`CN1C(=O)[C@@H]2NC(=O)[C@@H]3NC(=O)[C@@H](c4ccc(O)cc4)NC(=O)[C@H](NC(=O)C(Nc4cc(Cl)cc(Cl)c4Cl)c4ccc(O)cc4)Cc4c[nH]c5cc(ccc45)-c4cc3cc(c4O)Oc3ccc(cc3)C[C@H]1C(=O)N[C@@H](C(=O)O)c1ccc(O)c(c1)Oc1ccc2cc1` (stereo not given in full): the MIC in data set [6] was 4 µg/mL (≈ 3.08 µM); in [1], greater than 128 µg/mL; in data set [7], 16 µg/mL (≈ 12.3 µM); in data set [8] it was 8 µg/mL (≈ 6.15 µM); in data set [9], 4 µg/mL (≈ 3.08 µM).

On to `CC(=O)NC[C@H]1CN(c2ccc(N3CCOCC3)c(F)c2)C(=O)O1`, for which the outcome in data set [12] and in [13] was Active.

Consider `CN1C(=O)[C@@H]2NC(=O)[C@@H]3NC(=O)[C@@H](c4ccc(O)cc4)NC(=O)[C@H](NC(=O)C(Nc4cccc(-c5ccc(F)cc5)c4)c4ccc(O)cc4)Cc4c[nH]c5cc(ccc45)-c4cc3cc(c4O)Oc3ccc(cc3)C[C@H]1C(=O)N[C@@H](C(=O)O)c1ccc(O)c(c1)Oc1ccc2cc1` (stereo not given in full), for which the MIC was greater than 128 µg/mL in data set [6]; greater than 128 µg/mL in data set [1]; 16 µg/mL (≈ 12.4 µM) in [7]; 16 µg/mL (≈ 12.4 µM) in data set [8]; greater than 128 µg/mL in [9].

With `CN1C(=O)[C@@H]2NC(=O)[C@@H]3NC(=O)[C@@H](c4ccc(O)cc4)NC(=O)[C@H](NC(=O)C(Nc4ccsc4)c4ccc(O)cc4)Cc4c[nH]c5cc(ccc45)-c4cc3cc(c4O)Oc3ccc(cc3)C[C@H]1C(=O)N[C@@H](C(=O)O)c1ccc(O)c(c1)Oc1ccc2cc1` (stereo not given in full), the MIC is 4 µg/mL (≈ 3.32 µM) in data set [6]; greater than 128 µg/mL in data set [1]; 8 µg/mL (≈ 6.65 µM) in data set [7]; 4 µg/mL (≈ 3.32 µM) in data set [8]; 1 µg/mL (≈ 0.831 µM) in [9].

As to `CN1C(=O)[C@@H]2NC(=O)[C@@H]3NC(=O)[C@@H](c4ccc(O)cc4)NC(=O)[C@H](NC(=O)C(NC(=O)CCCCCN)c4ccc(O)cc4)Cc4c[nH]c5cc(ccc45)-c4cc3cc(c4O)Oc3ccc(cc3)C[C@H]1C(=O)N[C@@H](C(=O)O)c1ccc(O)c(c1)Oc1ccc2cc1` (stereo not given in full), the MIC in data set [6] worked out at 8 µg/mL (≈ 6.48 µM). Moreover, the concentration for half-maximal inhibition (IC50) at 48 h in data set [10] was greater than 256 µg/mL. The IC50 at 1 h in [11] is greater than 256 µg/mL.

Regarding `CN1C(=O)[C@@H]2NC(=O)[C@@H]3NC(=O)[C@@H](c4ccc(O)cc4)NC(=O)[C@H](NC(=O)C(Nc4ccc(Br)cc4)c4ccc(O)cc4)Cc4c[nH]c5cc(ccc45)-c4cc3cc(c4O)Oc3ccc(cc3)C[C@H]1C(=O)N[C@@H](C(=O)O)c1ccc(O)c(c1)Oc1ccc2cc1` (stereo not given in full), the MIC in data set [6] is 4 µg/mL (≈ 3.13 µM); in [1], greater than 128 µg/mL; in [7], 8 µg/mL (≈ 6.27 µM); in data set [8], 8 µg/mL (≈ 6.27 µM); in data set [9], 2 µg/mL (≈ 1.57 µM).

For `CN1C(=O)[C@@H](c2cc(Cl)c(O)c(Cl)c2)NC(=O)[C@@H]2NC(=O)[C@@H](c3cc(Cl)c(O)c(Cl)c3)NC(=O)[C@H](NC(=O)C(=O)c3cc(Cl)c(O)c(Cl)c3)Cc3c[nH]c4cc(ccc34)-c3cc2cc(c3O)Oc2ccc(cc2)C[C@H]1C(=O)N[C@@H](C(=O)O)c1ccc(O)cc1` [ISOCOMPLESTATIN], the minimal inhibitory concentration (MIC) in [1] is greater than 128 µg/mL; in [2], greater than 128 µg/mL; in [3], greater than 128 µg/mL; in data set [4], greater than 64 µg/mL; in [5], greater than 64 µg/mL.

Regarding `CN1C(=O)[C@@H]2NC(=O)[C@@H]3NC(=O)[C@@H](c4ccc(O)cc4)NC(=O)[C@H](NC(=O)C(Nc4cc(C(F)(F)F)cc(C(F)(F)F)c4)c4ccc(O)cc4)Cc4c[nH]c5cc(ccc45)-c4cc3cc(c4O)Oc3ccc(cc3)C[C@H]1C(=O)N[C@@H](C(=O)O)c1ccc(O)c(c1)Oc1ccc2cc1` (stereo not given in full), the MIC in data set [6] was 8 µg/mL (≈ 6 µM); in data set [1], greater than 128 µg/mL; in data set [7], 8 µg/mL (≈ 6 µM); in data set [8], 8 µg/mL (≈ 6 µM); in [9], 8 µg/mL (≈ 6 µM).

Turning to `CN1C(=O)[C@@H]2NC(=O)[C@@H]3NC(=O)[C@@H](c4ccc(O)cc4)NC(=O)[C@H](NC(=O)C(N)c4ccc(O)cc4)Cc4c[nH]c5cc(ccc45)-c4cc3cc(c4O)Oc3ccc(cc3)C[C@H]1C(=O)N[C@@H](C(=O)NCCCN)c1ccc(O)c(c1)Oc1ccc2cc1` (stereo not given in full), the MIC stood at 1 µg/mL (≈ 0.849 µM) in [7] and 4 µg/mL (≈ 3.4 µM) in data set [8]. Besides, in data set [10], the IC50 at 48 h is greater than 256 µg/mL. In data set [11], this molecule displayed an IC50 at 1 h greater than 256 µg/mL.

As to `CN1C(=O)[C@@H]2NC(=O)[C@@H]3NC(=O)[C@@H](c4ccc(O)cc4)NC(=O)[C@H](NC(=O)C(Nc4ccc(O)c(O)c4O)c4ccc(O)cc4)Cc4c[nH]c5cc(ccc45)-c4cc3cc(c4O)Oc3ccc(cc3)C[C@H]1C(=O)N[C@@H](C(=O)O)c1ccc(O)c(c1)Oc1ccc2cc1` (stereo not given in full), the MIC is 16 µg/mL (≈ 12.8 µM) in data set [6]; greater than 128 µg/mL in data set [1]; 16 µg/mL (≈ 12.8 µM) in data set [7]; 8 µg/mL (≈ 6.42 µM) in [8]; 4 µg/mL (≈ 3.21 µM) in data set [9].

Consider `CCCCCCNC(C(=O)N[C@@H]1Cc2c[nH]c3cc(ccc23)-c2cc3cc(c2O)Oc2ccc(cc2)C[C@H]2C(=O)N[C@@H](C(=O)O)c4ccc(O)c(c4)Oc4ccc(cc4)[C@@H](NC(=O)[C@@H]3NC(=O)[C@@H](c3ccc(O)cc3)NC1=O)C(=O)N2C)c1ccc(O)cc1` (stereo not given in full), for which the MIC in data set [7] and in data set [8] was 4 µg/mL (≈ 3.32 µM) in each case. Also, the IC50 at 48 h in [10] is greater than 256 µg/mL. The IC50 at 1 h in [11] was greater than 256 µg/mL.
